Source: publication PMC9315039 (Angewandte Chemie (International Ed. in English), 2022)
Like-named read-outs stand apart in the source and are kept apart here.

Legend:
SIRT5 [1] = biological target: T1, SIRT5 (Homo sapiens, UniProt Q9NXA8); test: Continuous SIRT5 enzyme inhibition assay; assay type: biochemical
T1 sequence (Q9NXA8 34-310): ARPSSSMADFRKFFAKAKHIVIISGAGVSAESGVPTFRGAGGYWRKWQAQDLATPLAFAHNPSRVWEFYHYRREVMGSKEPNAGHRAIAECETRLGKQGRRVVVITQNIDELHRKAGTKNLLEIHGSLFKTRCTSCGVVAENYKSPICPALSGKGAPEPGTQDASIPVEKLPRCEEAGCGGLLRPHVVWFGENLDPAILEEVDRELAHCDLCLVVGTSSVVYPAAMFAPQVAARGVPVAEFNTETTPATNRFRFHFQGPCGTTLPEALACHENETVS
How it was run: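 Continuous trypsin-coupled progression-curve assay with SIRT5 80 nM, NAD⁺ 500 μM, Ac-LGKglu-AMC 40 μM and trypsin 1.70 ng×μL⁻¹, run at several inhibitor concentrations. k_obs was plotted against inhibitor concentration and fitted to slow-binding mechanism A or B, giving Ki and rate constants.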

[2] = test system: SIRT5 activity in HeLa cells; test: Live cell imaging of SIRT5 activity; assay type: cell-based; settings: 10 μM inhibitor, co-treatment with labeled peptide substrate 250 µM, 6 hours
How it was run: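 HeLa cells were co-treated with a dye-labeled succinylated peptide substrate and test compound at 10 μM. Mitochondrial SIRT5 desuccinylation triggers peptide self-assembly, and the resulting fluorescence was read in cells. This was single-concentration only, without dose-response.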

SIRT5 in HEK293T cells = biological target: T2, SIRT5 in HEK293T cells (Homo sapiens, UniProt Q9NXA8); test: Isothermal dose-response cellular thermal shift assay; assay type: cell-based
T2 sequence (Q9NXA8 37-310): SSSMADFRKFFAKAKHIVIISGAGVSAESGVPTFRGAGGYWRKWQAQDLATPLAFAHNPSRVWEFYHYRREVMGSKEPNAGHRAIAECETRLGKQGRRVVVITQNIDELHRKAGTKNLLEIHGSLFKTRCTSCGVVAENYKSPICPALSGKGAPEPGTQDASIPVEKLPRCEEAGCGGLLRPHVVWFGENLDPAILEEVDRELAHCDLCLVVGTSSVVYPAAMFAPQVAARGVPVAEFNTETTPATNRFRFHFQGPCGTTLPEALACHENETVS
How it was run: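 ITDRF-CETSA in HEK293T cells. Cells were treated 2 h with test compound at 2.6 nM–10 μM, with a reference inhibitor at 10 μM as internal control. Samples were heated at 52 °C and soluble SIRT5 was detected by immunoblot. EC50 came from fitted dose-response curves (n≥2), and EC50s of masked/unmasked pairs were compared.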

SKM-1 cells = test: MTT cell viability assay, SKM-1; assay type: cell-based; settings: concentrations up to 100 μM
How it was run: (§1)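 Viability dose-response in cultured SKM-1, OCI-AML2, MOLM-13 (AML) and HEK293T cells, with concentrations up to 100 μM. GI50 was taken from dose-response curves. Data come from three individual assays performed in duplicate.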

HEK293T cells = test: MTT cell viability assay, HEK293T; assay type: cell-based, human; settings: concentrations up to 100 μM
How it was run: as §1

SIRT5 [3] = biological target: T1, SIRT5; test: End-point SIRT5 deglutarylase inhibition assay; assay type: biochemical; settings: Figure 1A; inhibitor 100 μM; NI = no inhibition
How it was run: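 End-point deglutarylase assay using recombinant SIRT5 (150 nM) with Ac-LGKglut-AMC substrate (50 μM). Results are given as IC50 from dose-response curves (mean ± SD) or as %-inhibition at stated concentrations. Each value comes from at least two individual assays run in duplicate.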

SMILES	Ki (SIRT5 [1])	EC50 (SIRT5 in HEK293T cells) [nM]	%-inhibition of SIRT5 deglutarylase activity at 100 μM (SIRT5 [3])	further results
O=C(NC1CCC1)[C@H](Cc1c[nH]c2ccccc12)NC(=O)[C@H](CCCCNC(=S)NCCc1nnn[nH]1)NS(=O)(=O)c1cccc(F)c1 [Compound 24]	low nanomolar range	1300		inhibition of SIRT5 activity in HeLa cells (fluorescence) [2]: inhibition of SIRT5 activity; decrease in viability of SKM-1 cells (SKM-1 cells): None of the acidic compounds 1, 16, and 24 caused substantial decrease in viability; decrease in viability of HEK293T cells (HEK293T cells): None of the acidic compounds 1, 16, and 24 caused substantial decrease in viability
O=C(NC1CCC1)[C@H](Cc1c[nH]c2ccccc12)NC(=O)[C@H](CCCCNC(=S)NCCCO)NS(=O)(=O)c1cccc(F)c1 [Compound 3]			did not show substantial inhibition	
O=C1CC(CCNC(=S)NCCCC[C@H](NS(=O)(=O)c2cccc(F)c2)C(=O)N[C@@H](Cc2c[nH]c3ccccc23)C(=O)NC2CCC2)=NO1 [Compound 22]		> 10000		Ki (SIRT5 [1]; Ki): ~100 nM
O=C(CCNC(=S)NCCCC[C@H](NS(=O)(=O)c1cccc(F)c1)C(=O)N[C@@H](Cc1c[nH]c2ccccc12)C(=O)NC1CCC1)NO [Compound 27]	micromolar range			
CCCCNC(=S)NCCCC[C@H](NS(=O)(=O)c1cccc(F)c1)C(=O)N[C@@H](Cc1c[nH]c2ccccc12)C(=O)NC1CCC1 [Compound 2]			did not show substantial inhibition	
NC(=O)CCNC(=S)NCCCC[C@H](NS(=O)(=O)c1cccc(F)c1)C(=O)N[C@@H](Cc1c[nH]c2ccccc12)C(=O)NC1CCC1 [Compound 4]	micromolar range			
